From ChEMBL document CHEMBL1152730, “Non-peptidic substrate-mimetic inhibitors of Akt as potential anti-cancer agents” (Bioorg Med Chem, 2009)
Numbered stars: 1 amine (or outer) side, 2 acyl side, 3 side chain; on linkers, the order of the positions; unused ones are H or OH. Square brackets hold non-standard residues; d marks the D form. Peptide text beside a SMILES is read from it. * marks the point of attachment. X2 = O=C(c1ccc(N[*:1])cc1-c1cccc2ccccc12)[*:2]; X1 = O=C(c1ccc(N[*:1])c(-c2ccccc2)c1)[*:2]; X3 = O=C(c1ccc(N[*:1])cc1-c1ccccc1)[*:2]; X4 = Cc1cc(C(=O)[*:2])ccc1N[*:1]; NHBn = c1ccc(CN*)cc1

Target: RAC-alpha serine/threonine-protein kinase (Homo sapiens, UniProt P31749)
Assay: Inhibition of Akt1 by fluorescence polarization assay
Method in brief: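 Substrate 100 nM 5FAM-labelled GSK3-derived peptide, ATP 5 μM, inhibitor added from DMSO stock. Incubated 1 h at room temperature, then quenched with IMAP binding solution. Phosphorylation read by fluorescence polarization; IC50 determined.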

Sequence of RAC-alpha serine/threonine-protein kinase (P31749 whole entry): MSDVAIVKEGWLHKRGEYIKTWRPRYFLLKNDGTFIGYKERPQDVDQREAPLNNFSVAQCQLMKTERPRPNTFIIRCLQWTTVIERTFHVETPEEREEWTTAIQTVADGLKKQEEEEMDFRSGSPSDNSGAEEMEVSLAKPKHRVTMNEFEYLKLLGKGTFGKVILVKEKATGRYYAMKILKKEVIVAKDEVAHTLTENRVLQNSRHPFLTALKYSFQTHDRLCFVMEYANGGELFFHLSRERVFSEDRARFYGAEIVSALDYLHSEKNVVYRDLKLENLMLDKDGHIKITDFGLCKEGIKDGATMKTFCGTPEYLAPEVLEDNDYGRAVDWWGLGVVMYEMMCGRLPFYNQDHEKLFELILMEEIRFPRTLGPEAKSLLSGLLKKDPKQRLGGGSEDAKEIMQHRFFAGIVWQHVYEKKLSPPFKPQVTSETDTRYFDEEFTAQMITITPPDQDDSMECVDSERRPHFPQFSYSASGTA

Row | IC50 [µM] | Structure (SMILES)
1 | 12 | N#Cc1ccc(CN(Cc2ccc(C#N)cc2)c2ccc(NC(=O)c3ccc(NC(=O)CNC(=N)N)c(-c4ccc5ccccc5c4)c3)cc2)cc1
2 | 52 | CC(C)c1ccc(-c2cc(C(=O)Nc3ccc(N(Cc4ccccc4)Cc4ccccc4)cc3)ccc2NCCNC(=N)N)cc1
3 | 84 | N=C(N)NCCNc1ccc(C(=O)Nc2ccc(N(Cc3ccccc3)Cc3ccccc3)cc2)cc1-c1ccccc1
4 | 23 | N=C(N)NCCNc1ccc(C(=O)Nc2ccc(N(Cc3ccc4ccccc4c3)Cc3ccc4ccccc4c3)cc2)cc1-c1ccccc1
5 | 96 | N=C(N)NCCNc1ccc(C(=O)Nc2ccc(N(Cc3ccccc3)Cc3ccccc3)cc2)cc1
6 | 17 | N#Cc1ccc(CN(Cc2ccc(C#N)cc2)c2ccc(NC(=O)c3ccc(NCCNC(=N)N)c(-c4ccc5ccccc5c4)c3)cc2)cc1
7 | 44 | N=C(N)NCCNc1ccc(C(=O)Nc2ccc(N(Cc3ccccc3)Cc3ccccc3)cc2)cc1-c1ccc2ccccc2c1
8 | 78 | N#Cc1ccc(-c2cc(C(=O)Nc3ccc(N(Cc4ccccc4)Cc4ccccc4)cc3)ccc2NCCNC(=N)N)cc1
9 | 152 | Cc1cccc(CN(Cc2cccc(C)c2)c2ccc(NC(=O)c3ccc(NCCNC(=N)N)c(-c4ccccc4)c3)cc2)c1
10 | 232 | CC(=O)N[C@@H](CCCNC(=N)N)C(=O)Nc1ccc(C(=O)Nc2ccc3c(c2)c(=O)n(Cc2ccccc2)c(=O)n3Cc2ccccc2)cc1
11 | 173 | CC(=O)N[C@@H](CCCNC(=N)N)C(=O)Nc1ccc(C(=O)N[C@H](C(=O)N[C@@H](Cc2ccccc2)C(=O)NCc2ccccc2)C(C)C)c(-c2ccccc2)c1
12 | 17 | CC(C)c1ccc(CN(Cc2ccc(C(C)C)cc2)c2ccc(NC(=O)c3ccc(NC(=O)CNC(=N)N)c(-c4ccc5ccccc5c4)c3)cc2)cc1
13 | 126 | NC(N)=NCC(=O)Nc1ccc(-c2cc3cc(N(Cc4ccccc4)Cc4ccccc4)ccc3[nH]2)cc1
14 | 43 | N=C(N)NCCNc1ccc(C(=O)Nc2ccc(N(Cc3cccc4ccccc34)Cc3cccc4ccccc34)cc2)cc1-c1ccccc1
15 | > 500 | CC(=O)NCC(=O)N[C@@H](CCCNC(=N)N)C(=O)N1CCC[C@H]1C(=O)N[C@@H](CCCNC(=N)N)C(=O)Nc1ccc(C(=O)N[C@H](C(=O)N[C@@H](Cc2ccccc2)C(=O)NCc2ccccc2)C(C)C)cc1-c1ccccc1 (Ac-GRPR[X1]VF-NHBn)
16 | 215 | Cc1ccc(CN(Cc2ccc(C)cc2)c2ccc(NC(=O)c3ccc(NCCNC(=N)N)c(-c4ccccc4)c3)cc2)cc1
17 | 16 | CC(=O)NCC(=O)N[C@@H](CCCNC(=N)N)C(=O)N1CCC[C@H]1C(=O)N[C@@H](CCCNC(=N)N)C(=O)Nc1ccc(C(=O)N[C@H](C(=O)N[C@@H](Cc2ccccc2)C(=O)NCc2ccccc2)C(C)C)c(-c2ccccc2)c1 (Ac-GRPR[X3]VF-NHBn)
18 | 32 | N#Cc1ccc(CN(Cc2ccc(C#N)cc2)c2ccc3[nH]c(-c4ccc(NC(=O)CN=C(N)N)cc4)cc3c2)cc1
19 | 83 | N=C(N)NCCNc1ccc(C(=O)Nc2ccc(N(Cc3ccccc3)Cc3ccccc3)cc2)cc1-c1ccc(-c2ccccc2)cc1
20 | 50 | CC(=O)NCC(=O)N[C@@H](CCCNC(=N)N)C(=O)N1CCC[C@H]1C(=O)N[C@@H](CCCNC(=N)N)C(=O)Nc1ccc(C(=O)N[C@H](C(=O)N[C@@H](Cc2ccccc2)C(=O)NCc2ccccc2)C(C)C)cc1C (Ac-GRPR[X4]VF-NHBn)
21 | 158 | COC(=O)c1ccc(-c2cc(C(=O)Nc3ccc(N(Cc4ccccc4)Cc4ccccc4)cc3)ccc2NCCNC(=N)N)cc1
22 | 28 | CC(C)c1ccc(CN(Cc2ccc(C(C)C)cc2)c2ccc(NC(=O)c3ccc(NCCNC(=N)N)c(-c4ccccc4)c3)cc2)cc1
23 | 38 | CC(C)c1ccc(CN(Cc2ccc(C(C)C)cc2)c2ccc(NC(=O)c3ccc(NCCNC(=N)N)c(-c4ccc5ccccc5c4)c3)cc2)cc1
24 | 19 | N#Cc1ccc(CN(Cc2ccc(C#N)cc2)c2ccc(NC(=O)c3ccc(NCCNC(=N)N)c(-c4ccccc4)c3)cc2)cc1
25 | 112 | CC(=O)N[C@@H](CCCNC(=N)N)C(=O)Nc1ccc(C(=O)Nc2ccc3c(=O)n(Cc4ccccc4)c(=O)n(Cc4ccccc4)c3c2)cc1
26 | 288 | CC(=O)N[C@@H](CCCNC(=N)N)C(=O)Nc1ccc(C(=O)N[C@H](C(=O)N[C@@H](Cc2ccccc2)C(=O)NCc2ccccc2)C(C)C)cc1-c1ccccc1
27 | 55 | N=C(N)NCCNc1ccc(C(=O)Nc2ccc(N(Cc3ccc(F)cc3)Cc3ccc(F)cc3)cc2)cc1-c1ccccc1
28 | 253 | CC(=O)Nc1ccc(-c2cc(C(=O)Nc3ccc(N(Cc4ccccc4)Cc4ccccc4)cc3)ccc2NCCNC(=N)N)cc1
29 | 84 | N=C(N)NCCNc1ccc(C(=O)Nc2ccc(N(Cc3ccc(-c4ccccc4)cc3)Cc3ccc(-c4ccccc4)cc3)cc2)cc1-c1ccccc1

Row | Structure (SMILES) | IC50 [µM]
30 | CC(=O)NCC(=O)N[C@@H](CCCNC(=N)N)C(=O)N1CCC[C@H]1C(=O)N[C@@H](CCCNC(=N)N)C(=O)Nc1ccc(C(=O)N[C@H](C(=O)N[C@@H](Cc2ccccc2)C(=O)NCc2ccccc2)C(C)C)c(-c2cccc3ccccc23)c1 (Ac-GRPR[X2]VF-NHBn) | 78
